In ChEMBL document CHEMBL1137658, “Effect of caspofungin on metabolite profiles of Aspergillus species determined by nuclear magnetic resonance spectroscopy” (2007):
The source made the active and inactive calls. The rule behind the calls is not given here.

What was measured:
Aspergillus nidulans [1] = test: Antifungal activity against Aspergillus nidulans isolate 00-202661 assessed as lowest drug concentration resulting in aberrant hyphal growth after 72 hrs by broth microdilution method; assay type: functional
Aspergillus flavus [2] = test: Increase in metabolite production in Aspergillus flavus ATCC 204304 assessed as lowest drug concentration required to increase >50% fumarate production after 48 hrs in presence of 2 % glucose by NMR spectroscopy; assay type: functional
How it was run: (§1)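 Cultures grown in RPMI 1640-2% glucose-MOPS with drug series, 48 h. Culture media analysed by 600-MHz ¹H NMR. MEP taken from stack plots and peak integrals of resolved resonances, as lowest drug concentration suppressing nutrient use or metabolite production by ≥50%. Alternative MEP: lowest concentration raising fumarate >50%.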

Aspergillus fumigatus [3] = test: Inhibition of metabolite production in Aspergillus fumigatus ATCC 204305 assessed as lowest drug concentration required to inhibit 50% malate production after 48 hrs in presence of 2 % glucose by NMR spectroscopy; assay type: functional; how it was run: as §1
Aspergillus niger [4] = test: Antifungal activity against Aspergillus niger isolate 05-290-2479 assessed as lowest drug concentration resulting in aberrant hyphal growth after 48 hrs by broth microdilution method; assay type: functional
How it was run: (§2)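 Caspofungin tested by modified CLSI M38-A microdilution in RPMI 1640 plus 2% glucose, l-glutamine, MOPS pH 7. Serial dilutions 0.03125 to 16 μg/ml; duplicate plates. MEC = lowest concentration giving aberrant hyphal growth on inverted-microscope examination, read at 48 h.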

Aspergillus niger [5] = test: Inhibition of metabolite production in Aspergillus niger isolate 05-112-3701 assessed as lowest drug concentration required to inhibit 50% citrate production after 48 hrs in presence of 2 % glucose by NMR spectroscopy; assay type: functional; how it was run: as §1
Aspergillus fumigatus [6] = test: Increase in metabolite production in Aspergillus fumigatus isolate 06-067-1639 assessed as lowest drug concentration required to increase >50% glycine betaine production after 48 hrs in presence of 2 % glucose by NMR spectroscopy; assay type: functional
Aspergillus flavus [7] = test: Antifungal activity against Aspergillus flavus isolate 05-314-1100 assessed as lowest drug concentration resulting in aberrant hyphal growth after 48 hrs by broth microdilution method; assay type: functional; how it was run: as §2
Aspergillus terreus [8] = test: Antifungal activity against Aspergillus terreus isolate 06-059-2428 assessed as lowest drug concentration resulting in aberrant hyphal growth after 48 hrs by broth microdilution method; assay type: functional; how it was run: as §2
Aspergillus nidulans [9] = test: Antifungal activity against Aspergillus nidulans isolate 05-326-1785 assessed as lowest drug concentration resulting in aberrant hyphal growth after 72 hrs by broth microdilution method; assay type: functional
Aspergillus fumigatus [10] = test: Antifungal activity against Aspergillus fumigatus isolate 06-067-1639 assessed as lowest drug concentration resulting in aberrant hyphal growth after 48 hrs by broth microdilution method; assay type: functional; how it was run: as §2
Aspergillus nidulans [11] = test: Inhibition of metabolite production in Aspergillus nidulans isolate 00-202661 assessed as lowest drug concentration required to inhibit 50% fumarate production after 72 hrs in presence of 2 % glucose by NMR spectroscopy; assay type: functional
How it was run: (§3)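 A. nidulans grows slowly, so spectra were recorded after 72 h incubation in RPMI 1640-2% glucose-MOPS with drug dilutions. 600-MHz ¹H NMR of culture medium. Fumarate peak integrals plotted against drug concentration. MEP = lowest concentration with ≥50% fall in fumarate.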

Aspergillus niger [12] = test: Inhibition of metabolite production in Aspergillus niger isolate 05-290-2479 assessed as lowest drug concentration required to inhibit 50% citrate production after 48 hrs in presence of 2 % glucose by NMR spectroscopy; assay type: functional; how it was run: as §1
Aspergillus fumigatus [13] = test: Inhibition of metabolite production in Aspergillus fumigatus ATCC 204305 assessed as lowest drug concentration required to inhibit 50% malate production after 48 hrs in presence of 0.2 % glucose by NMR spectroscopy; assay type: functional
How it was run: (§4)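 A. fumigatus ATCC 204305 incubated 48 h and 72 h with caspofungin in RPMI 1640 containing 0.2% glucose instead of 2%. ¹H NMR of medium. MEP from malate peak area, taken at ≥50% reduction.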

Aspergillus nidulans [14] = test: Inhibition of metabolite production in Aspergillus nidulans isolate 05-326-1785 assessed as lowest drug concentration required to inhibit 50% fumarate production after 72 hrs in presence of 2 % glucose by NMR spectroscopy; assay type: functional; how it was run: as §3
Aspergillus fumigatus [15] = test: Inhibition of metabolite production in Aspergillus fumigatus ATCC 204305 assessed as lowest drug concentration required to inhibit 50% malate production after 72 hrs in presence of 0.2 % glucose by NMR spectroscopy; assay type: functional; how it was run: as §4
Aspergillus terreus [16] = test: Inhibition of metabolite production in Aspergillus terreus isolate 04-188-2548 assessed as lowest drug concentration required to inhibit 50% ethanol, malate production after 48 hrs in presence of 2 % glucose by NMR spectroscopy; assay type: functional; how it was run: as §1
Aspergillus fumigatus [17] = test: Increase in metabolite production in Aspergillus fumigatus ATCC 204305 assessed as paradoxical increase in glycine betaine, fumarate and succinate level at >= 0.5 ug/ml after 48 hrs
Aspergillus fumigatus [18] = test: Antifungal activity against Aspergillus fumigatus ATCC 204305 assessed as lowest drug concentration resulting in aberrant hyphal growth after 72 hrs by broth microdilution method; assay type: functional
Aspergillus niger [19] = test: Antifungal activity against Aspergillus niger isolate 05-112-3701 assessed as lowest drug concentration resulting in aberrant hyphal growth after 48 hrs by broth microdilution method; assay type: functional; how it was run: as §2
Aspergillus terreus [20] = test: Antifungal activity against Aspergillus terreus isolate 04-188-2548 assessed as lowest drug concentration resulting in aberrant hyphal growth after 48 hrs by broth microdilution method; assay type: functional; how it was run: as §2
Aspergillus fumigatus [21] = test: Antifungal activity against Aspergillus fumigatus ATCC 204305 assessed as lowest drug concentration resulting in aberrant hyphal growth after 48 hrs by broth microdilution method; assay type: functional; how it was run: as §2
Aspergillus fumigatus [22] = test: Inhibition of metabolite production in Aspergillus fumigatus ATCC 204305 assessed as lowest drug concentration required to inhibit 50% malate production after 72 hrs in presence of 2 % glucose by NMR spectroscopy; assay type: functional
How it was run: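 Caspofungin dilutions with A. fumigatus ATCC 204305 in RPMI 1640-2% glucose-MOPS, incubated 72 h. ¹H NMR of medium. MEP = lowest concentration giving ≥50% fall in malate, glycine betaine or fumarate peak areas.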

Aspergillus fumigatus [23] = test: Increase in metabolite production in Aspergillus fumigatus isolate 06-067-1639 assessed as paradoxical increase in glycine betain, fumarate, succinate level at 1 ug/ml after 48 hrs; assay type: functional, organism-based
Aspergillus fumigatus [24] = test: Inhibition of metabolite production in Aspergillus fumigatus isolate 06-067-1639 assessed as inhibition of malate and fumarate production at 2 to 4 ug/ml; assay type: functional
Aspergillus terreus [25] = test: Inhibition of metabolite production in Aspergillus terreus isolate 06-059-2428 assessed as lowest drug concentration required to inhibit 50% ethanol production after 48 hrs in presence of 2 % glucose by NMR spectroscopy; assay type: functional; how it was run: as §1
Aspergillus fumigatus [26] = test: Inhibition of metabolite production in Aspergillus fumigatus ATCC 204305 assessed as lowest drug concentration required to inhibit 50% glycine betain, fumarate, malate production after 48 hrs in presence of 2 % glucose by NMR spectroscopy; assay type: functional; how it was run: as §1
Aspergillus fumigatus [27] = test: Inhibition of metabolite production in Aspergillus fumigatus isolate 06-067-1639 assessed as inhibition of glycine betaine production at => 1 ug/ml; assay type: functional, organism-based
Aspergillus flavus [28] = test: Antifungal activity against Aspergillus flavus ATCC 204304 assessed as lowest drug concentration resulting in aberrant hyphal growth after 48 hrs by broth microdilution method; assay type: functional; how it was run: as §2
Aspergillus flavus [29] = test: Increase in metabolite production in Aspergillus flavus isolate 05-314-1100 assessed as lowest drug concentration required to increase >50% fumarate production after 48 hrs in presence of 2 % glucose by NMR spectroscopy; assay type: functional; how it was run: as §1

Structure (SMILES): CC[C@H](C)C[C@H](C)CCCCCCCCC(=O)N[C@H]1C[C@@H](O)[C@@H](NCCN)NC(=O)[C@@H]2[C@@H](O)CCN2C(=O)[C@H]([C@H](O)CCN)NC(=O)[C@H]([C@H](O)[C@@H](O)c2ccc(O)cc2)NC(=O)[C@@H]2C[C@@H](O)CN2C(=O)[C@H]([C@@H](C)O)NC1=O [CASPOFUNGIN]
- Activity (Aspergillus nidulans [1]): 2 µg/mL
- Activity (Aspergillus flavus [2]): 0.03 µg/mL
- Activity (Aspergillus fumigatus [3]): 0.5 µg/mL
- Activity (Aspergillus niger [4]): 0.5 µg/mL
- Activity (Aspergillus niger [5]): 0.5 µg/mL
- Activity (Aspergillus fumigatus [6]): 1 µg/mL
- Activity (Aspergillus flavus [7]): 0.03 µg/mL
- Activity (Aspergillus terreus [8]): 0.03 µg/mL
- Activity (Aspergillus nidulans [9]): 4 µg/mL
- Activity (Aspergillus fumigatus [10]): 0.03 µg/mL
- Activity (Aspergillus nidulans [11]): 2 µg/mL
- Activity (Aspergillus niger [12]): 0.25 µg/mL
- Activity (Aspergillus fumigatus [13]): 0.06 µg/mL
- Activity (Aspergillus nidulans [14]): 4 µg/mL
- Activity (Aspergillus fumigatus [15]): 0.03 µg/mL
- Activity (Aspergillus terreus [16]): 0.5 µg/mL
- Activity (Aspergillus fumigatus [17]): Active
- Activity (Aspergillus fumigatus [18]): 0.03 µg/mL
- Activity (Aspergillus niger [19]): 0.5 µg/mL
- Activity (Aspergillus terreus [20]): 0.03 µg/mL
- Activity (Aspergillus fumigatus [21]): 0.03 µg/mL
- Activity (Aspergillus fumigatus [22]): 0.03 µg/mL
- Activity (Aspergillus fumigatus [23]): Active
- inhibition (INH) (Aspergillus fumigatus [24]): 20%
- Activity (Aspergillus terreus [25]): 0.06 µg/mL
- Activity (Aspergillus fumigatus [26]): 0.5 µg/mL
- Activity (Aspergillus fumigatus [27]): inactive
- Activity (Aspergillus flavus [28]): 0.03 µg/mL
- Activity (Aspergillus flavus [29]): 0.03 µg/mL
